# A selection: hits, their analogues and other compounds. The true share with any hit is near 4.1%.
# KCNK9 inh: inhibitors of human KCNK9 two-pore domain potassium channel; HEK293 KCNK9, FluxOR thallium flux fluorescence; hits give low values; B-score at 10 µM; hit rate 1.2% among 310,000; Q9NPC2;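 active = ratio B-score over 3 SD below the library mean, with starting fluorescence within 5 SD of its mean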;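 note: negative B-score means less thallium flux so channel inhibition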
# KCNK3 block: human KCNK3 channel inhibition, primary screen; O14649; CHO-KCNK3 thallium flux, FluxOR fluorescence; hits give low values; B-score at 10 µM; hit rate 0.84% among 340,000; AID 602410;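 active = B-score under library mean minus 4 SD, starting fluorescence ratio at most library mean plus 5 SD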;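 note: more negative B-score means stronger inhibition of thallium flux through KCNK3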
# KCNQ1 inh: blocks the human KCNQ1 potassium channel | CHO-K1 KCNQ1, FluxOR thallium flux fluorescence; hits give high values | AID 2642 | B-score at 10 µM | hit rate 1.3% among 310,000 | P51787;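 active = compounds whose thallium flux B-score, printed positive for inhibition, exceeds three library SD while starting fluorescence stays within three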;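 note: channel opened by potassium depolarization with thallium stimulus after 20 min compound exposure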
# Target sequence (P51787 whole entry, looked up): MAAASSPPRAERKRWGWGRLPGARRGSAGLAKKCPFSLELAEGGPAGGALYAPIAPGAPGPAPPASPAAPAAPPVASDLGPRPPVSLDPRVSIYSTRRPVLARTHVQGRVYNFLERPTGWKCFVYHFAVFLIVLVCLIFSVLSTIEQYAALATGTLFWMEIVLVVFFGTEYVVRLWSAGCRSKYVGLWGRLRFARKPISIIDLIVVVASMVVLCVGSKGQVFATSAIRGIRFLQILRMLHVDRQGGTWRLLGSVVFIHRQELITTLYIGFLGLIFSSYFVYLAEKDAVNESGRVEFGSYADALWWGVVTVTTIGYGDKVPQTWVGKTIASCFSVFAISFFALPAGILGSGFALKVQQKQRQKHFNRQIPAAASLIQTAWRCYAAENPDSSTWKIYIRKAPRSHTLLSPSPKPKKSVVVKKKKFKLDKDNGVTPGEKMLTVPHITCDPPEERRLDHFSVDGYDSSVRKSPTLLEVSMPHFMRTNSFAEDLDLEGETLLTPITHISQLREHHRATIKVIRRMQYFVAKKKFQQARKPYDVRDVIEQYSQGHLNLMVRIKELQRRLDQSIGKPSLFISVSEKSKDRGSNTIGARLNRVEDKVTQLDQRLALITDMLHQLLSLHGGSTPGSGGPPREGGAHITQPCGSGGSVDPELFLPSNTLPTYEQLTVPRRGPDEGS
# KCC2 mod: KCC2 (human) Cl- transport modulation. B-score of Tl+ flux slope (higher = more flux/activation; lower = inhibition) at 10 µM. hit rate 2.2% among 190,000. KCC2 cells, thallium flux FluoZin-2 fluorescence;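 active = thallium flux slope and its plate-corrected score both differing from the plate sample mean at a set confidence after two filtering rounds, in either direction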;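 note: slope of fluorescence scaled to starting intensity during 10 to 20 s after thallium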
# hERG protect: compounds protecting human hERG from proarrhythmic drug block. Q12809. CHO-hERG, FluxOR thallium flux, dofetilide IC70 present. activation (rescue from dofetilide block), less the hit threshold, % at 10 µM. hit rate 0.51% among 310,000;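 active = activation above the mean of controls blocked by dofetilide plus 5 SD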;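 note: thallium influx through hERG after potassium depolarization seen as dye fluorescence rise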
# KCNQ1 pot: potentiates or activates the human KCNQ1 potassium channel; P51787; CHO-K1 KCNQ1, thallium flux FluxOR fluorescence; hits give high values; B-score at 10 µM; hit rate 0.35% among 310,000; AID 2648;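 active = fluorescence ratio B-score, a plate-corrected score, at least three library SD, with initial intensity B-score within 5 SD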
#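 Assay system: stable KCNQ1 CHO-K1 line; medium: assay buffer, equal DMSO in all wells; timing: 90 min dye loading and 20 min compound exposure, both at room temperature; technique: kinetic FluxOR thallium fluorescence, 10-s 1-Hz baseline, 110-s post-stimulus read; read-out basis: B score of baseline-normalized fluorescence ratio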
# KCNK3 confirm: human KCNK3 channel inhibition, confirmation assay; hit rate 99% among 2,400; CHO-KCNK3 thallium flux, FluxOR fluorescence; 0% buffer, 100% carvedilol maximal block; ratio percent of control, % at 10 µM; shares compounds with KCNK3 block; AID 651638;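 active = ratio percent of control, averaged over triplicates, above buffer control mean plus 5 SD, cut at about 64% in these data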;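 note: ratio is the fluorescence rise from min to max over baseline after thallium stimulus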
# KCNK3 uninduced: counter-screen for KCNK3 inhibitors: effect in non-induced cells; thallium flux ratio (lower = more inhibition) at 10 µM; shares compounds with KCNK3 block; hit rate 40% among 2,400; non-induced KCNK3 parental cells, FluxOR thallium flux; hits give low values;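 active = thallium flux ratio, averaged over three wells, more than 5 SD below the buffer control mean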;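 note: host cells are CHO cells without KCNK3 induction; ratio is peak minus trough fluorescence over baseline then normalized to buffer controls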
# Active calls of the source: *; i = inactive; . = no result given.
SMILES,KCNK9 inh,KCNK3 block,KCNQ1 inh,KCC2 mod,hERG protect,KCNQ1 pot,KCNK3 confirm,KCNK3 uninduced
COC(=O)[C@@H]1[C@@H](C)N(Cc2ccccc2)C(=O)N[C@H]1c1ccccc1,i,i,i,.,-3.5,i,.,.
O=C1OCCC1=Cc1ccccc1,.,i,.,.,.,.,.,.
C=CCN(c1nc(C)cc(OC)n1)S(=O)(=O)c1ccccc1,i,-9.23*,i,.,-11.8,i,107.0*,i
CC(C)Oc1cccc(C(=O)C2CCCN(C(=O)c3ccccn3)C2)c1 (stereo not drawn),i,i,i,.,-6.6,i,.,.
Nc1nonc1-n1nnc(C(=O)N/N=C/c2cc(Br)ccc2O)c1CNc1ccccc1,i,-10.4*,i,.,-23.1,i,82.3*,i
CN(C)CCNc1ncnc2c1sc1nc(N3CCCC3)c3c(c12)CC(C)(C)OC3,i,i,i,-0.529,1.4,i,.,.
O=C1CCC(=O)N1c1ccc(S(=O)(=O)Nc2cccc(Br)c2)cc1,i,i,i,.,-9.7,i,.,.
COc1ccc(Cl)cc1N1C(=N)SCC1=O,i,i,i,1.61,-6.5,i,.,.
CC1(C)Cc2nc3oc4c(=O)n(CC(=O)Nc5ccc(Cl)cc5)cnc4c3cc2CO1,i,i,i,-0.242,-7.5,i,.,.
CCn1c2ccccc2c2nnc(SCc3ccccc3)nc21,-6.59*,-12*,i,-0.884,-12.9,i,106.3*,i
CCc1nc2nc(C)c(NS(=O)(=O)c3ccc(C4CCCCC4)cc3)c(=O)n2[nH]1,i,i,i,.,-11.1,i,.,.
COc1ccc(S(=O)(=O)N2CCOC2CNC(=O)C(=O)NCC(C)C)cc1OC (stereo not drawn),i,i,i,.,-9.0,i,.,.
COc1ccc(C2C(C#N)=C(N)Oc3cc(O)ccc32)cc1Cl (stereo not drawn),i,-8.99*,6*,.,-16.0,i,110.3*,0.155*
Cc1ccc(C(=O)OCC(=O)Nc2ccc(N3CCOCC3)cc2)cc1,.,i,.,.,.,.,.,.
Cc1ccc(C)c(C(=O)N(Cc2nc(-c3ccc(Cl)cc3)no2)C(C)C)c1,i,-8.84*,i,0.11,-9.7,i,115.0*,i
CC1(C)CCC(=O)N2CC[C@H]3C[C@H](OC(=O)Nc4ccccc4)C[C@@H]1[C@H]32,i,i,i,.,-4.7,i,.,.
CCCCCSc1nc(N2CCOCC2)c2c(c1C#N)CC(C)(C)OC2,i,-9.01*,i,0.442,-9.6,i,104.7*,0.145*
CC(Oc1ccccc1)c1ccnn1S(=O)(=O)c1ccccc1 (stereo not drawn),i,i,i,-0.233,-5.3,i,.,.
COc1cccc(NC(=O)CN(C)C(=O)c2cc(-c3ccc(F)cc3)nc3ccccc23)c1,i,-9.3*,i,.,-25.0,i,133.0*,0.11*
COCCOC(=O)C1=C(C)N=C2SCCC(=O)N2C1/C=C/c1ccccc1 (stereo not drawn),i,-13.5*,i,1.08,-6.2,i,105.0*,0.157*
CCC1(C2=CCCCC2)C(=O)NC(=O)N=C1N (stereo not drawn),.,i,.,.,.,.,.,.
CN(CCc1ccccc1)C(=O)c1cc(COc2cccc(C(F)(F)F)c2)on1,i,i,i,.,-6.3,i,.,.
CCOC(=O)C1=C(C)N=C2c3ccccc3C(=O)C2C1c1ccccc1 (stereo not drawn),i,-8.86*,i,0.486,-5.7,i,102.3*,i
Cc1ccccc1C(=O)NN1CC(C(=O)OCc2ccc(Cl)c(Cl)c2)CC1=O (stereo not drawn),i,i,i,.,-15.8,i,.,.
Oc1ccccc1/C=N/c1c(-c2ccco2)nc2ccccn12,i,-9.74*,i,0.552,-17.1,i,94.7*,i
SMILES,KCNK9 inh,KCNK3 block,KCNQ1 inh,KCC2 mod,hERG protect,KCNQ1 pot,KCNK3 confirm,KCNK3 uninduced
O=C(/C=C/c1ccc(N2CCCCC2)c([N+](=O)[O-])c1)c1ccc(O)cc1,-7.76*,-11.2*,i,-0.577,-8.5,i,123.3*,i
Cc1cc(C)c2nc(-c3cccc(Cl)c3)c(C)c(C(=O)N3CCOCC3)c2c1,-7.37*,-9.55*,i,.,-13.1,i,121.7*,0.15*
CCOC(=O)c1cc(C#N)c(N2CCN(c3ccccn3)CC2)nc1-c1ccccc1,i,-9.41*,i,0.863,-3.6,i,98.7*,i
C=CCOC(=O)C1=C[C@H](c2ccc(C(F)(F)F)cc2)[C@@H](CCCO)[C@H](OCC)O1,i,i,i,0.0744,1.0,i,.,.
NNc1ccc2c(C(F)(F)F)cc(C(F)(F)F)nc2n1,i,i,i,.,-5.2,i,.,.
COc1ccc(C(=O)CC(=O)C(=O)Nc2ccccc2OC)cc1,i,i,i,.,1.2,i,.,.
O=[N+]([O-])c1cc(C(F)(F)F)ccc1NCC1CCCO1 (stereo not drawn),i,-9.69*,i,.,-0.2,i,70.3*,i
CCCC(c1nnnn1Cc1cccs1)N1CCN(c2nc3ccccc3s2)CC1 (stereo not drawn),-8.07*,-8.89*,i,-1.64,-1.8,i,103.7*,i
CSCc1cc(N(C)c2ccccc2)nc(-c2ccccn2)n1,i,i,i,.,-10.0,i,.,.
C=CCn1c(=S)[nH]c2cc(C(=O)Nc3ccc(OC)c(OC)c3)ccc2c1=O,i,i,i,.,-9.2,i,.,.
O=C(c1ccc(CSc2nc3ccncc3[nH]2)cc1)N1CCCCCC1,i,i,i,0.413,-11.8,i,.,.
CC(C)N(C(=O)NC(=O)NCC1CCCO1)S(C)(=O)=O (stereo not drawn),i,i,i,.,-4.5,i,.,.
CCCCCCNS(=O)(=O)c1ccc(Cl)s1,i,-9.23*,i,1.58,-5.1,i,94.3*,i
CCCCC(=O)Nc1cccc(-c2cn3ccccc3n2)c1,i,-8.72*,i,.,-8.0,i,120.7*,0.131*
O=C(Nc1cc(Sc2ccccn2)cc([N+](=O)[O-])c1)c1cccc(F)c1,i,i,i,-1.09,-13.0,i,.,.
Cc1ccc(NC(=O)C(=O)c2c(-c3ccccc3)cc3ccccn23)cc1S(=O)(=O)N1CCOCC1,i,-10*,i,-0.53,-9.9,i,113.0*,i
Cc1ccc(C23CC4CC(CC(C(=O)NC(C)C)(C4)C2)C3)cc1,i,i,i,.,-2.7,i,.,.

# Screens: PubChem BioAssay, several laboratories
